How the values were obtained:
Assay type in all cases: functional, cell-based
[1] = biological target: T1, Organic cation/carnitine transporter 2 (Homo sapiens, UniProt O76082); test: TP_TRANSPORTER: inhibition of Carnitine uptake (Carnitine: 0.02 uM, Ampicillin: 2500 uM) in OCTN2-expressing HeLa cells
T1 sequence (O76082 whole entry): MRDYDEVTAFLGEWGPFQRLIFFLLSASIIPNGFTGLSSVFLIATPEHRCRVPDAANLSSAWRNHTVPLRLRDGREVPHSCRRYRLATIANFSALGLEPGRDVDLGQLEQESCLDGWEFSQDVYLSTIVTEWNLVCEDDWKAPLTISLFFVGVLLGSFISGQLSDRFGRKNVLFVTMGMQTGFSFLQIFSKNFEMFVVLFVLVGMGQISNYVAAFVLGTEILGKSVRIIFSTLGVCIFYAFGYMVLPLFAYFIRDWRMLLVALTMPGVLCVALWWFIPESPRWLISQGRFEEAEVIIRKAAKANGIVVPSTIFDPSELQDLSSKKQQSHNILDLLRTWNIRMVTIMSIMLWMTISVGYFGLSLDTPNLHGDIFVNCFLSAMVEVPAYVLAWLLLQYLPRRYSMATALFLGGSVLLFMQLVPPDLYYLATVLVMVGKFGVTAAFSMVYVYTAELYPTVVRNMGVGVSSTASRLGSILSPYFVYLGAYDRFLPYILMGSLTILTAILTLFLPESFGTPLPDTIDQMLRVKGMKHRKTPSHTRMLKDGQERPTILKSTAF

[2] = biological target: T1, Organic cation/carnitine transporter 2; test: TP_TRANSPORTER: inhibition of Carnitine uptake (Carnitine: 0.02 uM, Cyclacillin: 2500 uM) in OCTN2-expressing HeLa cells
[3] = biological target: T2, Solute carrier family 15 member 1 (Homo sapiens) (UniProt P46059); test: TP_TRANSPORTER: inhibition of Gly-Sar uptake (Gly-Sar: 50 uM, Cefluprenam: 2500uM) in PEPT1-expressing HeLa cells
T2 sequence (whole entry): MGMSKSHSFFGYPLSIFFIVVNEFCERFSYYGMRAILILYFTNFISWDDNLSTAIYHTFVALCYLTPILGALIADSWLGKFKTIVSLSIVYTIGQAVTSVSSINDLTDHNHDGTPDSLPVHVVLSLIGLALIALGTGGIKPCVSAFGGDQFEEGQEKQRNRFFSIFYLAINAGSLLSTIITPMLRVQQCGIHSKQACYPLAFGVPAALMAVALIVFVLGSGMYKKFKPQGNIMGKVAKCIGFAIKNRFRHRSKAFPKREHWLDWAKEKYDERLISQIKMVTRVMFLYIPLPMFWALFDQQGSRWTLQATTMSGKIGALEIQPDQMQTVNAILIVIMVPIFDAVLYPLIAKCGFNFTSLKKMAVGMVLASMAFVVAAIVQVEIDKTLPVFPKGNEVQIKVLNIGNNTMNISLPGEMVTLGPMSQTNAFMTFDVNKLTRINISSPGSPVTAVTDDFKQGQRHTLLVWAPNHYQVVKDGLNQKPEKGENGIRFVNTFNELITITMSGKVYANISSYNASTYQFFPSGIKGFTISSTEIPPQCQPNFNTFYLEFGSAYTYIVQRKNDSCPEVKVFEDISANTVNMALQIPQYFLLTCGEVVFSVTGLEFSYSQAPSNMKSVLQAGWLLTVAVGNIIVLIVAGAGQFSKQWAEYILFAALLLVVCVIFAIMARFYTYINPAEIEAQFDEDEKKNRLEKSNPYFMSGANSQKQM
Procedure, shortened: (§1)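 HeLa cells expressing human PEPT1 cDNA. [14C]glycylsarcosine (50 μM) uptake for 5 min in Mes/Tris buffer, pH 6.0, giving an H+ gradient, with test compound at 2.5 mM. Vector-transfected uptake subtracted. Percent of control, n=3, mean ± S.E.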

[4] = biological target: T3, Solute carrier family 15 member 2 (Rattus norvegicus) (UniProt Q63424); test: TP_TRANSPORTER: inhibition of Gly-Sar uptake (Gly-Sar: 25 uM, Cefluprenam: 2500uM) in PEPT2-expressing HeLa cells
T3 sequence (whole entry): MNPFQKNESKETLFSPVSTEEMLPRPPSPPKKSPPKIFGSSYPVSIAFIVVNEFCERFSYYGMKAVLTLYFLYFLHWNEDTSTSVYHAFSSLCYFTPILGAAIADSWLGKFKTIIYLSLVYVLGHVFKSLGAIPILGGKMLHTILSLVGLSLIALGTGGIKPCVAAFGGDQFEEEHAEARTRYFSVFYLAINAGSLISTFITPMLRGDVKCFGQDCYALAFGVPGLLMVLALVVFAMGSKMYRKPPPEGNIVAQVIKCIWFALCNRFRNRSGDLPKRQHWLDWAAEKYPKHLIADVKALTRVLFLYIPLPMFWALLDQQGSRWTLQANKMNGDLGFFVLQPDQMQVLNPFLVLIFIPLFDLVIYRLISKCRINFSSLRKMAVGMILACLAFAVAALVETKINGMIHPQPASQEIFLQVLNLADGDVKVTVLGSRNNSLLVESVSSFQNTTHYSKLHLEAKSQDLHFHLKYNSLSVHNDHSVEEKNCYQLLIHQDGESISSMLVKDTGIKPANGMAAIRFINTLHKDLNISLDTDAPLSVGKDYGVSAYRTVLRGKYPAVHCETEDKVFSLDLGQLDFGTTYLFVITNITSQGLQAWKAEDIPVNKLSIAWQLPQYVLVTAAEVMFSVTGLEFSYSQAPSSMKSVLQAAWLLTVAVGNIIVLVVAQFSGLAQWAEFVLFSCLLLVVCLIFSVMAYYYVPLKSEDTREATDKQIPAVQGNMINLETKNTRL
Procedure, shortened: (§2)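 HeLa cells expressing rat PEPT2 cDNA. [14C]glycylsarcosine (25 μM) uptake for 5 min under an inward H+ gradient in Mes/Tris buffer, pH 6.0, with test compound at 2.5 mM. Vector-cell uptake subtracted. Results as percent of control, three independent measurements, mean ± S.E.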

[5] = biological target: T4, OCTN2 (organic cation/carnitine transporter 2) (Homo sapiens, UniProt O76082); test: (§3) TP_TRANSPORTER: inhibition of Carnitine uptake (Carnitine: 0.02 uM, Cefluprenam: 2500 uM) in OCTN2-expressing HeLa cells; design: scale not given: the % may be the effect or the level left; settings: probe carnitine (0.02 uM), read-out: Activity
T4 sequence (O76082 whole entry): T1 sequence (O76082 whole entry)
Procedure, shortened: (§4)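 HeLa cells expressed human or rat OCTN2 cDNA by vaccinia virus/T7 system. [3H]carnitine (20 nM) uptake for 30 min at room temperature in Na+-containing Hepes/Tris buffer, pH 7.5, with β-lactam at 2.5 mM. Lysate radioactivity counted. Endogenous activity from vector-only cells subtracted. Four measurements from two transfections.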

[6] = biological target: T5, OCTN2 (organic cation/carnitine transporter 2) (Rattus norvegicus, UniProt O70594); test: as §3; design: scale not given: the % may be the effect or the level left; settings: human, probe carnitine (0.02 uM), read-out: Activity; procedure, shortened: as §4
T5 sequence (O70594 whole entry): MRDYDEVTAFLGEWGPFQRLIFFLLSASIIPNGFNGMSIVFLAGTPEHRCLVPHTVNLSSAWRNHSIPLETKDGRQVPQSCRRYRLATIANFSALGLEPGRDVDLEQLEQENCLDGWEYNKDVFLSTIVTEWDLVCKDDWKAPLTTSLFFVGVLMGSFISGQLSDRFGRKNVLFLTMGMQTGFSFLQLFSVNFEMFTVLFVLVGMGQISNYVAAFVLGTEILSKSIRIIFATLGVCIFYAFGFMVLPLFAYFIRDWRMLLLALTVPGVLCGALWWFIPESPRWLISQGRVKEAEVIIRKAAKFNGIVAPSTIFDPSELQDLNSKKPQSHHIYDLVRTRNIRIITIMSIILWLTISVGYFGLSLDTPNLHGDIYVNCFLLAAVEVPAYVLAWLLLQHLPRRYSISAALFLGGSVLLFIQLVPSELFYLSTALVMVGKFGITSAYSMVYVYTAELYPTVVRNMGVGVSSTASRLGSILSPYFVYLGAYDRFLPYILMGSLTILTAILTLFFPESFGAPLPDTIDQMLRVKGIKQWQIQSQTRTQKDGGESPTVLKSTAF

[7] = biological target: T5, OCTN2 (organic cation/carnitine transporter 2); test: TP_TRANSPORTER: inhibition of Carnitine uptake (Carnitine: 0.02 uM, Cefepime: 2500 uM) in OCTN2-expressing HeLa cells; design: scale not given: the % may be the effect or the level left; settings: human, probe carnitine (0.02 uM), read-out: Activity; procedure, shortened: as §4
[8] = biological target: T3, Solute carrier family 15 member 2 (Rattus norvegicus); test: TP_TRANSPORTER: inhibition of Gly-Sar uptake (Gly-Sar: 25 uM, Cefepime: 2500uM) in PEPT2-expressing HeLa cells; procedure, shortened: as §2
[9] = biological target: T1, Organic cation/carnitine transporter 2; test: TP_TRANSPORTER: inhibition of Carnitine uptake (Carnitine: 0.02 uM) in OCTN2-expressing HeLa cells
[10] = biological target: T2, Solute carrier family 15 member 1 (Homo sapiens); test: TP_TRANSPORTER: inhibition of Gly-Sar uptake (Gly-Sar: 50 uM, Cefepime: 2500uM) in PEPT1-expressing HeLa cells; procedure, shortened: as §1
[11] = biological target: T1, Organic cation/carnitine transporter 2; test: (§5) TP_TRANSPORTER: inhibition of Carnitine uptake (Carnitine: 0.02 uM, Ceftazidime: 2500 uM) in OCTN2-expressing HeLa cells
[12] = biological target: T6, Organic cation/carnitine transporter 2 (Rattus norvegicus, UniProt O70594); test: as §5; settings: human
T6 sequence (O70594 whole entry): T5 sequence (O70594 whole entry)

[13] = biological target: T3, Solute carrier family 15 member 2 (Rattus norvegicus); test: TP_TRANSPORTER: inhibition of Gly-Sar uptake (Gly-Sar: 25 uM, Ceftazidime: 2500uM) in PEPT2-expressing HeLa cells
Procedure, shortened: (§6)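 HeLa cells were transfected with human PEPT1 or rat PEPT2 cDNA. [14C]glycylsarcosine uptake (50 μM for PEPT1, 25 μM for PEPT2) ran 5 min at room temperature, inward H+ gradient, 25 mM Mes/Tris pH 6.0 buffer, antibiotic 2.5 mM. Vector-cell uptake was subtracted and lysates were scintillation-counted. Mean ± S.E., three measurements.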

[14] = biological target: T2, Solute carrier family 15 member 1 (Homo sapiens); test: TP_TRANSPORTER: inhibition of Gly-Sar uptake (Gly-Sar: 50 uM, Ceftazidime: 2500uM) in PEPT1-expressing HeLa cells; procedure, shortened: as §6
[15] = biological target: T1, Organic cation/carnitine transporter 2; test: TP_TRANSPORTER: uptake in OCTN2-expressing HeLa cells
Procedure, shortened: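 hOCTN2 or vector-transfected HeLa cells incubated with 1 mM cephaloridine for 1 h at 37 °C in NaCl or N-methyl-D-glucamine chloride (Na+-free) medium. Cells lysed in water and lysate centrifuged. Supernatant cephaloridine quantified by C18 HPLC with UV at 254 nm against a standard curve, expressed per 10^6 cells.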

[16] = biological target: T2, Solute carrier family 15 member 1 (Homo sapiens); test: TP_TRANSPORTER: inhibition of Gly-Sar uptake (Gly-Sar: 50 uM, CER: 2500uM) in PEPT1-expressing HeLa cells; procedure, shortened: as §1

CC1(C)S[C@@H]2[C@H](NC(=O)[C@H](N)c3ccccc3)C(=O)N2[C@H]1C(=O)O [AMPICILLIN]
Activity [1]: is not an inhibitor [-]

CC1(C)S[C@@H]2[C@H](NC(=O)C3(N)CCCCC3)C(=O)N2[C@H]1C(=O)O [CYCLACILLIN]
Activity [2]: is not an inhibitor [-]

CC[N+](C)(C/C=C/C1=C(C(=O)[O-])N2C(=O)[C@@H](NC(=O)/C(=N\OCF)c3nsc(N)n3)[C@H]2SC1)CC(N)=O (stereo partly specified) [CEFLUPRENAM]
Activity [3]: is not an inhibitor [-] | Activity [4]: is not an inhibitor [-] | activity at 2500 µM [5]: 74% | activity at 2500 µM [6]: 76%

CO/N=C(\C(=O)N[C@@H]1C(=O)N2C(C(=O)[O-])=C(C[N+]3(C)CCCC3)CS[C@H]12)c1csc(N)n1 [CEFEPIME]
activity at 2500 µM [7]: 28% | Activity [8]: is not an inhibitor [-] | IC50 [9]: 1700 µM | Activity [10]: is not an inhibitor [-]

CC(C)(O/N=C(\C(=O)N[C@@H]1C(=O)N2C(C(=O)[O-])=C(C[n+]3ccccc3)CS[C@H]12)c1csc(N)n1)C(=O)O [CEFTAZIDIME]
Activity [11]: is not an inhibitor [-] | Activity [12]: is not an inhibitor [-] | Activity [13]: is not an inhibitor [-] | Activity [14]: is not an inhibitor [-]

O=C(Cc1cccs1)N[C@@H]1C(=O)N2C(C(=O)[O-])=C(C[n+]3ccccc3)CS[C@H]12 [CEPHALORIDINE]
Activity [15]: substrate [+] | Activity [16]: is not an inhibitor [-]

Reference: ChEMBL document CHEMBL2074042, “beta-lactam antibiotics as substrates for OCTN2, an organic cation/carnitine transporter” (J Biol Chem, 2000)
